Data set [1] relates to BT-474. The data set is described as follows: Depletion of HER2 protein expression in human BT474 cells at 200 nM after 24 hrs by Western immunoblotting. It is filed as functional, cell-based. The method, boiled down: (§1)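 BT474 or HCT116 cells treated for 24 h at 25, 50, 100, 200 and 400 nM. Lysates prepared in 50 mM Tris-HCl with 2% SDS, pH 6.8, and protein measured by BCA. Equal loads run on SDS-PAGE and transferred to PVDF; probed with ECL detection, with GAPDH as loading control.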
For orientation: In western blotting, separated proteins are transferred to a membrane and probed.

Data set [2] relates to BT-474. As to the kind of experiment: Depletion of HER2 protein expression in human BT474 cells at 400 nM after 24 hrs by Western immunoblotting. Type of data set: functional, cell-based. A digest of the protocol:
as §1

The test system of the next data set is HCT-116. As to the kind of experiment: Depletion of HER2 protein expression in human HCT116 cells at 200 nM after 24 hrs by Western immunoblotting. Type of data set: functional, cell-based.
Data set [3] is described as follows: AUC last in BALB/c mouse at 10 mg/kg, po by LC-MS/MS analysis. It is filed as ADME, organism-based. On the set-up: dose 10 mg/kg, route oral, time 0 - last. The conditions noted are these: plasma. The method, boiled down: (§2)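 Male Balb-c mice given a single 10 mg/kg oral gavage dose in 1% methyl cellulose (w/v); plasma from terminal blood samples quantified by LC-MS/MS, followed by pharmacokinetic analysis. LLoQ 50 ng/mL.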

A short description of data set [4]: Cmax in BALB/c mouse at 10 mg/kg, po by LC-MS/MS analysis. On the set-up: dose 10 mg/kg, route oral. It is filed as ADME, organism-based. The conditions noted are these: in vivo. The method, boiled down: as §2
The nature of data set [5]: Antitumor activity against human WM266.4 cells xenografted in Ncr athymic mouse assessed as mean tumor weight at 50 mg/kg, po commenced 6 days after tumor cell inoculation and continued daily measured after 21 days relative to control. It is filed as functional, WM 266-4. A digest of the protocol:
(§3)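 Female Ncr athymic mice, 6-8 weeks old, inoculated bilaterally sc with 2 million WM266.4 cells. Oral gavage once daily at 50 or 100 mg/kg began on day 6, at about 5 mm mean tumor diameter; groups of 9-10. Vehicle was 10% DMSO, 5% Tween 20 and 85% saline; controls got vehicle. Some 100 mg/kg doses were skipped. Tumors measured three times weekly; excised and weighed on day 21.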

The test system of data set [6] is Mus musculus. As to the kind of experiment: Modulation of Hsp72 protein expression in human WM266.4 cells xenografted in Ncr athymic mouse at 100 mg/kg, po commenced 6 days after tumor cell inoculation and continued daily for 21 days measured 24 hrs after final dose by Western immunoblotting. It is filed as functional, organism-based. On the set-up: dose 100 mg/kg. For orientation: Xenograft models place foreign cells or tissue in a host animal.

Data set [7] has as its system Mus musculus. As to the kind of experiment: Toxicity in Ncr athymic mouse assessed as body weight loss at 50 mg/kg, po. The conditions noted are these: in vivo. Type of data set: organism-based. More on the design: dose 50 mg/kg, route oral.
Data set [8] in a line: Antitumor activity against human PC3LN3 cells xenografted in CrTac:Ncr-Fox1 nude athymic mouse assessed as primary tumor weight at 50 mg/kg, po qd commenced 12 days after tumor cell inoculation measured after 14 days relative to control. Type of data set: functional.
Data set [9] is described as follows: Antitumor activity against human PC3LN3 cells xenografted in CrTac:Ncr-Fox1 nude athymic mouse assessed as local lymph node tumor weight at 100 mg/kg, po qd commenced 12 days after tumor cell inoculation measured after 14 days relative to control. Type of data set: functional.
A short description of data set [10]: Antitumor activity against human PC3LN3 cells xenografted in CrTac:Ncr-Fox1 nude athymic mouse assessed as regional lymph node tumor weight at 100 mg/kg, po qd commenced 12 days after tumor cell inoculation measured after 14 days relative to control. Type of data set: functional.
In data set [11] the test system is Mus musculus. The data set is described as follows: Modulation of Hsp72 protein expression in human PC3LN3 cells xenografted in CrTac:Ncr-Fox1 nude athymic mouse at 100 mg/kg, po qd commenced 12 days after tumor cell inoculation measured for 14 days measured 24 hrs after final dose by Western immunoblotting. Type of data set: functional, organism-based. More on the design: dose 100 mg/kg.

The test system of data set [12] is BT-474. The data set is described as follows: Induction of Hsp72 protein expression in human BT474 cells at 4 times GI50 after 24 hrs by Western immunoblotting. Type of data set: functional, cell-based. The method, boiled down:
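BT474 cells exposed for 24 h at 2, 4 or 8 times the cellular GI50. Hsp72 detected by Western blot with ECL, GAPDH as loading control.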

Data set [13] is described as follows: Metabolic stability in human liver microsomes assessed as compound turnover at 1 uM after 10 mins in presence of NADPH relative to control without NADPH. Type of data set: ADME, Microsome. The conditions noted are these: read-out: Stability. A digest of the protocol:
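Compound at 1 μM incubated 10 min with liver microsomes (0.5 mg/mL) ± 2 mM NADPH; microsome sources were human mixed pool, C57 mouse and SD rat. Reaction stopped by acetonitrile precipitation, supernatant analysed by LC/MSMS. Turnover expressed as percent of no-NADPH control, n = 3.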

For data set [14], the system named is BT-474. The data set is described as follows: Reduction of phosphorylated AKT protein expression in human BT474 cells at 2 times GI50 after 24 hrs by Western immunoblotting. Type of data set: functional, cell-based. The method, boiled down:
(§4)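 BT474 cells exposed 24 h to compound at 2, 4 or 8 times the cellular GI50. Lysates made in 50 mM Tris-HCl, 2% SDS pH 6.8 and protein assayed by BCA. Equal protein run on SDS-PAGE, transferred to PVDF, immunoblotted with ECL detection; GAPDH used as loading control.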

Data set [15] concerns BT-474. As to the kind of experiment: Reduction of phosphorylated AKT protein expression in human BT474 cells at 4 times GI50 after 24 hrs by Western immunoblotting. Type of data set: functional, cell-based. The method, boiled down: as §4
Data set [16] relates to BT-474. The data set is described as follows: Antitumor activity against estrogen receptor and HER2 overexpressing human BT474 cells xenografted in Harlan HsdNpa athymic nude mouse assessed as changed in 100 mm'3 tumor volume at 30 mg/kg, po qd. Type of data set: functional. A digest of the protocol:
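Female athymic nude mice carrying an estradiol pellet (25 μg/day) and implanted sc in the right flank with 5 × 10^6 BT-474 cells in Matrigel:HBSS (1:1). Treatment started once mean tumor volume reached about 100 mm3. Oral dosing at 30 mg/kg once daily, 10 mL/kg, in 0.5% sodium carboxymethylcellulose. Relative tumor volume and body weight tracked; SEM, one-way ANOVA with Dunnett's post hoc test.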

For data set [17], the system named is Mus musculus. As to the kind of experiment: Toxicity in Harlan HsdNpa athymic nude mouse assessed as change in body weight at 30 mg/kg, po qd. It is filed as organism-based. The conditions noted are these: in vivo. More on the design: dose 30 mg/kg, route oral. A digest of the protocol: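 Female athymic nude mice with estradiol pellet and sc BT-474 cells (5×10^6 in Matrigel:HBSS) in the flank. Dosed orally once daily at 30 mg/kg in 0.5% sodium carboxymethylcellulose (10 mL/kg), starting at mean tumour volume ~100 mm3. Body weight change monitored as % during therapy.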

Another data set concerns A2058. As to the kind of experiment: Growth inhibition of human A2058 cells after 24 hrs by SRB assay. Type of data set: functional. The conditions noted are these: A2058, 24 h. (In SRB staining, fixed cells bind dye roughly in proportion to their protein.)
In data set [18] the test system is BT-474. As to the kind of experiment: Growth inhibition of human BT474 cells after 24 hrs by SRB assay. Type of data set: functional. The conditions noted are these: BT-474, 24 h. The method, boiled down:
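Growth inhibition measured by SRB assay; GI50 is the concentration giving 50% growth inhibition. Mean of at least two independent determinations.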

Data set [19] concerns Mus musculus. The data set is described as follows: Decrease in phosphorylated AKT protein level in estrogen receptor and HER2 overexpressing human BT474 cells xenografted in Harlan HsdNpa athymic nude mouse at 30 mg/kg, po qd measured 6 hrs after final dose by Western immunoblotting. Type of data set: functional, organism-based. More on the design: dose 30 mg/kg. The conditions noted are these: BT-474. The method, boiled down: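 BT474 xenograft-bearing nude mice received 30 mg/kg po once daily. Tumors were collected at the end of the efficacy study, 6 h after the final dose. They were assayed for p23 dissociation from Hsp90α or for client protein levels by Western blotting.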

A short description of data set [20]: Antitumor activity against human WM266.4 cells xenografted in Ncr athymic mouse assessed as effect of relative tumor volume at 50 mg/kg, po commenced 6 days after tumor cell inoculation and continued daily measured after 21 days. Type of data set: functional, WM 266-4. A digest of the protocol: as §3
The nature of data set [21]: Antitumor activity against human WM266.4 cells xenografted in Ncr athymic mouse assessed as effect of relative tumor volume at 100 mg/kg, po commenced 6 days after tumor cell inoculation and continued daily measured after 21 days. It is filed as functional, WM 266-4. A digest of the protocol: as §3

Calls of active or inactive are those of the source. The calls are words filed in the database; no cut-off is given here.

The record followed here is ChEMBL document CHEMBL1158486, “Combining hit identification strategies: fragment-based and in silico approaches to orally active 2-aminothieno[2,3-d]pyrimidine inhibitors of the Hsp90 molecular chaperone” (J Med Chem, 2009).

As a reminder, the AUC(0-t) is the area under the concentration-time curve up to a stated or last time point. A higher AUC(0-t) goes with more exposure. By Cmax is commonly meant the highest concentration seen after dosing. As a reminder, the T/C is the ratio of treated to control. For orientation: GI50 means the concentration that inhibits growth by half. A lower GI50 goes with greater sensitivity of the cells. For `CCNC(=O)c1cc2c(-c3cc(OCCN(CC)CC)c(Cl)cc3Cl)nc(N)nc2s1`, the outcome in the data set with BT-474 [1], in the data set with BT-474 [2], with Mus musculus [6], in the data set with Mus musculus [11], in the data set with BT-474 [12] and in the data set with BT-474 [14] was Active. For the same molecule, the outcome in the data set with BT-474 [15] and in the data set with Mus musculus [19] was Active. The outcome in the data set on HCT-116 was inactive. The molecule further yielded an AUC(0-t) in [3] of 858 ng·h/mL. For the same molecule, the Cmax in data set [4] is 238 ng/mL. The T/C in data set [5] is 24.6%; in data set [8] it was 23%; in [9] it was 11.3%; in data set [10] it was 19.1%; in data set [20] it was 24.6%; in [21] it was 15.9%. Also, the figures for the Activity entry with Mus musculus [7], in the data set on BT-474 [16] and in the data set with Mus musculus [17] were “Non-toxic”, -29 mm3 and -11%, respectively. In addition, the metabolised at 10 min, 1 µM in data set [13] amounted to 17.3%. In addition, the GI50 with A2058 stood at 108 nM; with BT-474 [18], 73 nM.
